# Compound activity deposited in PubChem by SRMLSC.
# PostGolgi ctrl – growth of the yeast control strain, post-Golgi counter-screen. 5% of 98,000 active. inhibition, % at 10 µM. efflux-deficient yeast background strain, growth absorbance A615, 16 h. AID 738
# PostGolgi yeast – growth inhibition of a yeast mutant, post-Golgi transport screen | post-Golgi transport phenotypic cell assay | inhibition, % at 10 µM | 0.9% of 98,000 active;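 note: yeast cells grown in 1536-well plates; yeast grown about 18 h at 30C before absorbance read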
# Ecoli WT expand – blocks growth of wild type E. coli BW25113. 0.15% of 98,000 active. AID 710. growth inhibition, % at 100 µM. OD600 absorbance;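 active = growth inhibition above about 50% at one test dose, limit read from the data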;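 note: growth measured after 20 h incubation at 37 °C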
# Ecoli tolC – growth inhibitors of E. coli BW25113 tolC mutant; OD615; growth inhibition, % at 10 µM (by protocol); 2.2% of 65,000 active; AID 573;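 active = growth inhibition at or above a cutoff equal to the mean over every tested compound plus 3 SD, cut at about 60% in these data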;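 note: growth measured after 20 h incubation at 37 °C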
#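 Material: E. coli BW25113 ΔtolC::kan, tolC deletion mutant strain. Measure: percent growth inhibition. Schedule: 37 °C, 20 h exposure. Doses: single-point testing at 10 µM. Signal: A615 absorbance measurement. Buffer or medium: kanamycin-containing LB broth (50 µg/mL).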
# A number is an active result; . = inactive; / = not tested or not shown. The list is not random: actives were taken first. Their share in the collection is about 6.3%. Cut-off read from the data, not from the text of the source, unless noted: active = inhibition above about 30%; inactive = the rest.
SMILES,PostGolgi ctrl,PostGolgi yeast,Ecoli WT expand,Ecoli tolC
COc1cccc(C(=O)CSc2nnnn2C2CCCCC2)c1,.,.,.,/
CC1CCCCN1c1ncnc2ccccc12 (stereo unspecified),.,.,.,/
Cc1cc(C)n(-c2nc(SCCN(C)C)c3c4c(sc3n2)COC(C)(C)C4)n1,.,.,.,/
Cc1ccc(S(=O)(=O)NC(CC(=O)n2nc(C)cc2C)c2ccccc2)cc1 (stereo unspecified),35,.,.,/
O=C(COc1cccc(NC(=O)c2cccc([N+](=O)[O-])c2)c1)c1ccc(Br)cc1,.,.,.,/
CCNc1nc(NC(C)C)nc(N(C#N)C(C)C(=O)N(C)C)n1 (stereo unspecified),.,.,.,.
CS(=O)(=O)N(CC(=O)NCc1ccccn1)Cc1ccc(Cl)cc1,.,.,.,.
O=C(COc1ccc(Cl)cc1)NCCSCc1cccc(Cl)c1,39,.,.,/
CCOC(=O)C(CSCC(=O)c1ccc(Cl)cc1)NC(=O)OC(C)(C)C (stereo unspecified),.,.,.,/
COc1ccc(CNC(=S)Nc2cccc(C)c2)cc1,.,.,.,/
Cc1ccc(-c2cc(C(F)F)nc(NCc3cccnc3)n2)cc1,43.8,.,.,.
Cc1c(NS(=O)(=O)c2ccccc2)c(=O)n(-c2ccccc2)n1C,.,.,.,/
Cc1cccnc1NC(=O)c1c(O)c2cccc3c2n(c1=O)CCC3,.,.,.,70
CC(C)N(C(=O)c1ccccc1-c1ccccc1)C(C)C,.,.,.,/
CCOC(=O)Nc1ccc2c(C)cc(=O)oc2c1,33.5,.,.,.
O=C(COc1ccc(Cl)cc1Cl)NCCCCc1ccccc1,42,.,.,/
CCCC1CCc2c(sc(N)c2C(N)=O)C1 (stereo unspecified),.,31,.,/
CCC1Oc2ccc(C)cc2N(CC(=O)NCc2cccc(OC)c2)C1=O (stereo unspecified),33,.,.,.
Cc1ccc(-c2nnc(CSc3nnc(COc4ccccc4)n3-c3ccc(C)cc3)o2)cc1,33.7,.,.,.
O=C(Nc1ncc(Cc2cccc(Cl)c2)s1)c1cccs1,47,.,.,/
CCCCN(C)S(=O)(=O)c1ccc(C(=O)Nc2nnc(-c3cccs3)o2)cc1,.,.,.,100.0
c1ccc(C2=Nc3ccccc3SC2c2nc3ccccc3[nH]2)cc1 (stereo unspecified),.,.,.,/
O=C(CN(Cc1ccc2c(c1)OCO2)C(=O)CSc1nc2ccccc2o1)NC1CCCCC1,.,.,.,100.0
O=C1Nc2ccccc2/C1=C\c1cccn1-c1ccc(OC(F)(F)F)cc1,.,.,.,/
CCN(CC)C(=O)CSc1nc(-c2ccc(C)cc2)nc2c1COC(C)(C)C2,36,.,.,/
SMILES,PostGolgi ctrl,PostGolgi yeast,Ecoli WT expand,Ecoli tolC
O=C(c1ccc(COc2ccccc2Cl)o1)N1CCCC1,.,.,.,/
O=C1c2cccnc2C(=O)N1Cc1ccccc1,.,.,.,.
Cc1occc1-c1nnc(SCC(=O)Nc2nccs2)n1Cc1ccco1,36,.,.,.
O=C(Cn1nc(Cl)nc1Cl)c1ccc2c(c1)OCCO2,.,.,61,.
CCn1c(=O)cc(SCC(=O)NCCCN2CCN(c3ccc(F)cc3)CC2)c2ccccc21,.,.,.,.
O=C(Nc1ccc(S(=O)(=O)NC2CCCC2)cc1)c1cnccn1,.,.,.,.
COc1ccc(O)c(C(=O)CC(=O)c2ccccc2)c1,33,.,.,.
COc1ccccc1S(=O)(=O)Cc1ccc(C(=O)N2CCN(c3ccc(C)cc3)C(C)C2)o1 (stereo unspecified),.,.,.,.
COc1ccccc1Nc1nc(N)nc(CN2CCN(c3ccccc3F)CC2)n1,.,.,.,.
Cc1cc2cc(CNC(=O)Cc3cccs3)ccc2n1C,/,/,/,.
N#Cc1ccc(CSc2nnc(-c3cccs3)n2-c2ccccc2)cc1,43.2,.,.,74.3
CC(NC(=O)Cc1cccs1)c1ccncc1 (stereo unspecified),.,.,.,.
COc1ccc(N2C(=O)CSC2c2ccc3c(c2)OCO3)c(OC)c1 (stereo unspecified),31,.,.,.
Cc1ccc(-c2cc(C(=O)NCc3ccco3)no2)cc1,.,.,.,.
Cc1sc2nc(CN3CCOCC3)nc(Oc3ccc(NC(=O)c4ccco4)cc3)c2c1C,.,.,.,.
CCOC(=O)c1cccc(NC(=O)c2cc3sccc3n2C)c1,.,.,.,73.4
CS(=O)(=O)N1CC(C(=O)NC2CCCC2)Oc2ccc(Cl)cc21 (stereo unspecified),.,.,.,/
CCCCn1c(N(CCOC(C)=O)C(C)=O)nc2ccccc21,.,.,.,.
